Series [1] relates to BJ. The series is described as follows: Delocalization of POT1 protein from […] in human BJ cells expressing SV40 early protein EHLT after 72 hrs by chromatin immunoprecipitation assay. Format: functional, cell-based. Summed up:
(§1)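 BJ-EHLT cells treated 24 or 72 h. Formaldehyde-crosslinked chromatin immunoprecipitated with anti-TRF1, anti-TRF2 or anti-POT1; β-actin antibody as negative control. Precipitates blotted and probed for telomeric repeats (ALU probe as nonspecific). Densitometry gives percentage of precipitated DNA relative to input (10% and 1%). Four independent experiments, SD.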

In series [2] the test system is BJ. The series is described as follows: Cell cycle arrest in human BJ cells expressing TERT assessed as accumulation at S stage at 0.5 uM after 24 hrs by propidium iodide staining based flow cytometry (reference value: 21%). Format: ADME.
Series [3] relates to BJ. The series is described as follows: Cell cycle arrest in human BJ cells expressing TERT assessed as accumulation at S stage at 0.5 uM after 72 hrs by propidium iodide staining based flow cytometry (reference value: 10%). Format: ADME.
The test system of series [4] is M14. Put plainly: Cytotoxicity against human M14 cells after 4 days by clonogenic assay relative to control. Format: functional, cell-based. The following applies: M14, 96 h. Summed up: (§2)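 Clonogenic survival: cells seeded at 2 × 10^5 per dish and exposed for 4 days to 0.5-2 μM. Surviving fraction taken as absolute survival of treated over control. Four experiments, each in triplicate; mean with SD.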

For series [5], the system named is BJ. The series is described as follows: Induction of telomere dysfunction induced foci n human BJ cells expressing SV40 early protein EHLT assessed as increase in 53BP1/TRF1 co-localization by Deconvolution microscopy. Format: functional, cell-based. Summed up: (§3)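 BJ-EHLT cells stained for TRF1 together with γ-H2AX or 53BP1 and imaged by deconvolution microscopy. Cells with four or more γ-H2AX/TRF1 foci scored as TIF positive; percentage of TIF-positive cells and mean TIFs per nucleus recorded. Mean of three experiments, SD.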

Series [6] concerns Nucleic Acid. The series is described as follows: Stabilization of human duplex DNA T-loop assessed as change in melting temperature at 1 uM by FRET assay. It is filed as nucleic-acid assay.
For series [7], the system named is HT-29. Put plainly: Cytotoxicity against human HT-29 cells after 4 days by clonogenic assay relative to control. It is filed as functional, cell-based. The following applies: HT-29, 96 h. Summed up:
as §2

Series [8] deals with Nucleic Acid. The series is described as follows: Binding affinity to human 21-TT G-quadruplex DNA structure assessed as first step association constant by electrospray ionization mass spectrometry. It is filed as nucleic-acid assay. Summed up:
(§4)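 ESI-MS in 150 mM ammonium acetate; DNA 5 μM final (per duplex or quadruplex unit); ligand at drug/DNA ratios 0.5 to 4. Methanol (15%) added just before injection, after binding equilibrium. K1 and K2 for 1:1 and 2:1 complexes, and % bound DNA, taken from relative peak intensities assuming equal response factors. At least three repeats.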

The test system of series [9] is PC-3. Put plainly: Antiproliferative activity against human PC3 after 2 to 8 days by trypan blue assay. It is filed as functional, cell-based. Summed up:
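Cells seeded at 5 ×10^4 per dish; compounds freshly dissolved and added to the medium 24 h after plating, at 0.5 μM or 3 μM (3 μM only for one derivative). Cell number by Coulter counting and viability by trypan blue exclusion daily, day 1 to day 8. Growth inhibition of treated vs untreated cells calculated at days 2, 4, 6 and 8. Representative experiments in quintuplicate, SD shown.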

For series [10], the system named is Nucleic Acid. Put plainly: Binding affinity to human 21-TT G-quadruplex DNA structure at 1:1 DNA to calf thymus DNA ratio by competitive inhibition assay. It is filed as nucleic-acid assay. The arrangement: concentration or dose not given beside the values. Summed up:
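ESI-MS competition: quadruplex DNA and ligand each 5 μM final, plus calf thymus DNA at duplex/quadruplex ratios 1 and 5 (by phosphate concentration), in ammonium acetate. Percentage bound quadruplex and normalized bound quadruplex (N%) measured by mass spectrometry. SD over at least three independent experiments.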

The test system of series [11] is BJ. The series is described as follows: Cell cycle arrest in human BJ cells expressing TERT assessed as accumulation at G0/G1 stage at 0.5 uM after 24 hrs by propidium iodide staining based flow cytometry (reference value: 61%). Format: ADME.
Series [12] relates to BJ. The series is described as follows: Induction of DNA damage n human BJ cells expressing SV40 early protein EHLT assessed as increase in gamma-H2Ax phosphorylation at 0.5 uM. Format: functional. Summed up: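 BJ-EHLT and BJ-hTERT fibroblasts exposed to a range of concentrations for 24 h. Fixed in 2% formaldehyde, permeabilized in 0.25% Triton X-100, immunostained for γ-H2AX and 53BP1. Percentage of positive cells scored. Three independent experiments, SD.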

For series [13], the system named is BJ. The series is described as follows: Cell cycle arrest in human BJ cells expressing TERT assessed as accumulation at G0/G1 stage at 0.5 uM after 72 hrs by propidium iodide staining based flow cytometry (reference value: 83%). Format: ADME.
In series [14] the test system is BJ. Put plainly: Delocalization of TRF1 protein from […] in human BJ cells expressing SV40 early protein EHLT by chromatin immunoprecipitation assay. Format: functional, cell-based. Summed up:
as §1

The test system of series [15] is Nucleic Acid. The series is described as follows: Binding affinity to human 21-TT G-quadruplex DNA structure assessed as bound DNA at 5:10 DNA to drug ratio by electrospray ionization mass spectrometry. It is filed as nucleic-acid assay. Summed up:
as §4

The subject of series [16] is BJ. Put plainly: Induction of telomere dysfunction induced foci n human BJ cells expressing SV40 early protein EHLT assessed as increase in gamma H2AX/TRF1 co-localization by Deconvolution microscopy. It is filed as functional, cell-based. Summed up:
as §3

Series [17] deals with BJ. Put plainly: Cell cycle arrest in human BJ cells expressing TERT assessed as accumulation at G2/M stage at 0.5 uM after 48 hrs by propidium iodide staining based flow cytometry (reference value: 6%). Format: ADME. A general note: In flow cytometry, cells or beads pass a laser one at a time.
The test system of series [18] is BJ. The series is described as follows: Cell cycle arrest in human BJ cells expressing TERT assessed as accumulation at G0/G1 stage at 0.5 uM after 48 hrs by propidium iodide staining based flow cytometry (reference value: 80%). It is filed as ADME.
Series [19] has as its system Nucleic Acid. Put plainly: Binding affinity to human 21-TT G-quadruplex DNA structure assessed as bound DNA at 5:5 DNA to drug ratio by electrospray ionization mass spectrometry. It is filed as nucleic-acid assay. Summed up: as §4

Calls of active or inactive are those of the source. The calls are words filed in the database; no cut-off is given here.

As for `O=C1c2ccc3c4ccc5c6c(cc(N7CCCCC7)c(c7ccc(c2c37)C(=O)N1CCOCCN1CCCCC1)c64)C(=O)N(CCOCCN1CCCCC1)C5=O`, the result in series [1], in series [5], in series [9] and in series [16] was Active. Further, the Activity was 21.1% in series [2]; 7.6% in series [3]; 47% in series [10]; 62.8% in [11]; 50% in [12]; 87.3% in series [13]. For the same compound, the Activity worked out at 75% in series [15], 7.6% in series [17], 78.4% in series [18] and 56% in [19]. Also, the IC50 was found to be 800 nM in series [4] and 1100 nM in [7]. Besides, the shift in melting temperature (ΔTm) in [6] was -0.2 °C. Besides, the log Ks in series [8] came to 5.8. In [14], the result was inactive.

As a reminder, the IC50 is the midpoint of a concentration-inhibition curve. By ΔTm is commonly meant the shift of the melting midpoint relative to a reference.

For the origin of these results see ChEMBL document CHEMBL1687886, “N-cyclic bay-substituted perylene G-quadruplex ligands have selective antiproliferative effects on cancer cells and induce telomere damage” (J Med Chem, 2011).
